Measured values collected from several papers.
Each line is one published result; the experiments were not run side by side.
Target: Serine/threonine-protein kinase pim-2 (PIM2, Homo sapiens, UniProt Q9P1W9)

With `O=C(Nc1cccnn1)N1CCC(=Cc2cccc(Oc3ccc(C(F)(F)F)cn3)c2)CC1` the remaining binding was 97% (cell-free assay, competition with immobilised ligand; 1 µM).
For `CN(C)c1ncc(F)c(-c2cnn3ncccc23)n1`, the remaining binding was 95% (binding; 1 µM).
`O=C(Nc1c[nH]nc1C(=O)NC1CCNCC1)c1cc(F)cc(F)c1` gave a remaining binding of 96% (binding, competition with immobilised ligand; 1 µM).
The remaining binding of `CN(C)c1ncnc(-c2ccc3nc(Nc4cc(CN5CCN(C(=O)CC(F)(F)F)CC5)ccn4)[nH]c3c2)c1Cl` is reported as 100% (cell-free assay, competition with immobilised ligand; 1 µM).
`C[C@@H](c1ccc(-n2cnc3c(N)ncnc32)cc1)N1CCc2nn(C)c(Cc3ccccc3)c2C1=O` has a remaining binding of 100% (binding, competition with immobilised ligand; 0.1 µM).
For `CN(c1nccc(-c2cnn3ncccc23)n1)C1CC1`, the remaining binding was 100% (binding; 1 µM).
`CN(C(=O)c1ccccc1)c1cc(N(C)c2ccc3c(c2)CCc2ccc(C(=O)NCCN4CCOCC4)cc2C3=O)ccc1F` has a remaining binding of 72% (cell-free assay, competition with immobilised ligand; 1 µM).
For `O=C(c1ccc(Nc2ncc(Cl)c(-c3ccc(Cl)s3)n2)cc1)N1CCC(N2CCCC2)CC1`, the remaining binding was 100% (binding, competition with immobilised ligand; 1 µM).
`C[C@H]1CCN(c2nccc(-c3cnn4ncccc34)n2)C1` gave a remaining binding of 81% (binding; 1 µM).
The remaining binding of `CO[C@@H](C)c1c(Nc2ccc([C@@H](N(C)C(=O)C3CCS(=O)(=O)CC3)C(F)(F)F)cc2)cnc2cc(Cl)nn12` is reported as 95% (cell-free assay, competition with immobilised ligand; 1 µM).
With `COc1cnc(Nc2cccc(S(N)(=O)=O)c2)nc1N1CCN(c2ccccc2)C(=O)C1` the remaining binding was 100% (binding, competition with immobilised ligand; 1 µM).
The remaining binding of `COc1ncc2cc3ccccc3nc2c1C#N` is reported as 88% (cell-free assay, competition with immobilised ligand; 5 µM).
The remaining binding of `C[C@@H]1CN(c2ccc3ncc(-c4ccc5[nH]nc(C6CC6)c5c4)n3n2)C[C@H](C)O1` is reported as 3.5% (binding, competition with immobilised ligand; 0.5 µM).
`C[C@H](c1cccc(C#N)c1)n1cc(Cl)cc(C(N)=O)c1=N` has a remaining binding of 100% (cell-free assay, competition with immobilised ligand; 1 µM).
`O=C(NCCCN1CCOCC1)c1ccc(Nc2ncc(Cl)c(-c3ccc(Cl)s3)n2)cc1` has a remaining binding of 100% (binding, competition with immobilised ligand; 1 µM).
With `C=CC(=O)N1CCC(C(=O)NCC(=O)N2CCN(c3nc(-c4cnc(N)nc4C(F)F)nc(N4CCOCC4)n3)CC2)CC1` the remaining binding was 82% (binding, competition with immobilised ligand; 1 µM).
For `CSc1cccnc1N1CCN(Cc2nc3ccccc3[nH]2)CC1`, the remaining binding was 96% (cell-free assay, competition with immobilised ligand; 1 µM).
`c1cnn2ncc(-c3ccnc(N4CCC45COC5)n3)c2c1` has a remaining binding of 64% (binding; 1 µM).
`O=C(N[C@H]1CCCCC/C=C\C2C[C@@]2(C(=O)O)NC(=O)[C@@H]2C[C@@H](Oc3ccncc3)CN2C1=O)OC1CCCC1` (stereo partly drawn) gave a remaining binding of 100% (binding, competition with immobilised ligand; 1 µM).
With `CC(C)(C)c1ccc(-c2nc(CBr)nn2-c2cccc(O)c2)cc1` the remaining binding was 81% (cell-free assay, competition with immobilised ligand; 10 µM).
`F[C@@H]1CCN(c2nccc(-c3cnn4ncccc34)n2)C1` gave a remaining binding of 100% (binding; 1 µM).
With `CNC(=O)[C@@H]1CC[C@@H](n2c(-c3ccc4cnccc4c3)nc3ccc(C(=O)NCc4cccc(C(N)=O)c4)cc32)C1` the remaining binding was 93% (binding, competition with immobilised ligand; 1 µM).
For `O=C(c1ccc(Nc2nccc(-c3cc4ccccc4s3)n2)cc1)N1CCC(N2CCCC2)CC1`, the remaining binding was 100% (binding, competition with immobilised ligand; 1 µM).
`N[C@H]1CCN(c2nccc(-c3cnn4ncccc34)n2)C1` has a remaining binding of 98% (binding; 1 µM).
